Assay outcomes from PubChem.
Shown are actives, neighbours in structure and some others; about 2.3% of the full set was active somewhere.
TRPC4 agonist = activators of mouse TRPC4 channel. 310,000 compounds, 0.49% hits. Q9QUQ5. AID 2237. HEK293 TRPC4beta/mu-opioid, Fluo4 calcium fluorescence; active compounds read high. B-score at 10 µM;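 active means B-score above 5 SD of library B-scores, and initial fluorescence ratio not above library mean plus 5 SD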;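 further: positive B-score marks a calcium rise read as TRPC4 activation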
Target sequence (Q9QUQ5 whole entry, looked up): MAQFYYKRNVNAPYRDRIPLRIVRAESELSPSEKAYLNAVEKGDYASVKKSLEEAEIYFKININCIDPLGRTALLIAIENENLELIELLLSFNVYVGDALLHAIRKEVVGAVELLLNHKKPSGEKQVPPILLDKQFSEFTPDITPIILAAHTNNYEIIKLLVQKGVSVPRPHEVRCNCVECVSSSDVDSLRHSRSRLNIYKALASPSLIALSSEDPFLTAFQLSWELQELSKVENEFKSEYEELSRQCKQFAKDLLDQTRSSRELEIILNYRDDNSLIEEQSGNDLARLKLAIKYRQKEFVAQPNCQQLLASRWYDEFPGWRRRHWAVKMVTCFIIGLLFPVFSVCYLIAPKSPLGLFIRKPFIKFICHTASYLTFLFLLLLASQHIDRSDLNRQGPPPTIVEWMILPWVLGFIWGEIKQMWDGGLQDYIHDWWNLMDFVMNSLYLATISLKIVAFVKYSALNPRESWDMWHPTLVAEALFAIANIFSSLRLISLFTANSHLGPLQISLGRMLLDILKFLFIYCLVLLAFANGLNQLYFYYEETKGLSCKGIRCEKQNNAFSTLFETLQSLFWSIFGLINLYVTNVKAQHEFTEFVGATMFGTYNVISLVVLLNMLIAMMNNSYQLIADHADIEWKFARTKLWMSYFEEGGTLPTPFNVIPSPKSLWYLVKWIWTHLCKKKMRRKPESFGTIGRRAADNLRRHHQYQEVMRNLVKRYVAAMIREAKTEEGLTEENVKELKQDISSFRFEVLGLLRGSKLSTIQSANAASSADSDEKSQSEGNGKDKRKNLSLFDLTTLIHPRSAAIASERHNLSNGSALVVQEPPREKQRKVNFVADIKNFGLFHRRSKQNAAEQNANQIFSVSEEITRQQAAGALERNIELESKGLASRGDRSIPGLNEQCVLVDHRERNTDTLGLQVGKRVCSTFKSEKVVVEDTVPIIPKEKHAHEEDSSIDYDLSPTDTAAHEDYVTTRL
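Assay system: HEK293 stable line with TRPC4beta plus mu-opioid receptor; schedule: 45 min room-temperature Fluo4 loading, 110 s read; technique: kinetic Fluo4 calcium fluorescence; evaluation: integrated baseline-normalised fluorescence ratio, converted to per-well B score; controls: buffer (low) and maximal DAMGO (high)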
TRPC6 inh = blocks the mouse TRPC6 cation channel; B-score at 10 µM; 310,000 compounds, 1.1% hits; Q61143; HEK293-TRPC6, membrane potential dye, ACh-evoked depolarization; active compounds read low;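 active means B-score under library mean minus 3 SD, initial fluorescence not abnormally high, positive integrated signal ratio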;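 further: B-score derived from integrated fluorescence ratio over the kinetic read; more negative B-score means stronger inhibition of depolarization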
TRPC4 potent = allosteric potentiators of mouse TRPC4 channel; HEK293 TRPC4beta/mu-opioid, DAMGO EC20, Fluo-4 Ca2+ flux; active compounds read high; Q9QUQ5; B-score at 10 µM; AID 2227; 310,000 compounds, 0.42% hits;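 active means B-score of calcium response area above 5 SD of library B-scores, with initial fluorescence ratio within 5 SD of library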
TRPC6 act = activators of mouse TRPC6 channel; Q61143; HEK293-TRPC6 membrane potential dye fluorescence; active compounds read high; B-score at 10 µM; 310,000 compounds, 0.13% hits; AID 2550;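 active means B-score of the integrated fluorescence ratio above library mean plus 3 SD, and starting fluorescence ratio within library mean plus 5 SD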;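 further: higher score means more depolarization so channel activation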
TRPC4 block = inhibitors of mouse TRPC4 channel; AID 2247; B-score at 10 µM; HEK293 TRPC4beta/mu-opioid, DAMGO-evoked Fluo4 calcium flux; active compounds read low; Q9QUQ5; 300,000 compounds, 0.39% hits;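 active means B-score over 3 SD under the library average, no early fluorescence shift, positive overall ratio signal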
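System: stable TRPC4beta/mu-opioid receptor HEK293 cells; Dosing: single-point compound dosing; Measured by: Fluo4 Ca2+ flux fluorescence; Read-out basis: per-well B score of integrated baseline-normalized Fluo4 ratio.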
TRPC4 spec 2 = second selectivity test of TRPC6 inhibitors: effect on mouse TRPC4; AID 2776; shares compounds with TRPC6 inh; 920 compounds, 42% hits; inhibition, % at 10 µM; HEK293 TRPC4/MOR, membrane potential dye fluorescence; channel activated by saturating DAMGO dose;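 active means compounds whose fluorescence signal differed from control wells by over 3 SD, either direction, in both duplicate plates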
TRPC4 spec = tests whether TRPC6 inhibitors also affect mouse TRPC4; HEK293 TRPC4/mu-opioid, membrane potential fluorescence; activity change, negative = inhibition, % at 10 µM; shares compounds with TRPC6 inh; AID 2777; 920 compounds, 61% hits;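 active means rise or fall in signal beyond 3 SD of buffer-only wells in both replicate plates, either sign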;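 further: integrated kinetic ratio of fluorescence range over baseline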
HEK293 MPD ctr 2-1 = parental HEK293 nonspecific activity of TRPC6 inhibitors, second screen; shares compounds with TRPC6 inh; parental HEK293 membrane potential dye fluorescence; maximal acetylcholine challenge after compound addition; signal change vs control, % at 10 µM; 920 compounds, 31% hits;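 active means membrane potential signal moving either way by over 3 SD of the maximum-effect control, in both duplicate plates, meaning non-specific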
HEK293 MPD ctr-1 = parental HEK293 nonspecific activity of TRPC6 inhibitors; shares compounds with TRPC6 inh; parental HEK293 membrane potential dye fluorescence; membrane potential signal change, % at 10 µM; 920 compounds, 60% hits;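 active means membrane potential signal shifting up or down by more than 3 SD of buffer-only wells, on both duplicate plates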
HEK293 MPD ctr-2 = parental HEK293 nonspecific activity of TRPC6 modulators; membrane potential dye fluorescence; shares compounds with TRPC6 inh; membrane potential signal change, % at 10 µM; AID 488924; 2,400 compounds, 51% hits;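 active means membrane potential signal moves up or down beyond 5 SD from buffer-only wells, on both duplicate plates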
HEK293 MPD ctr 2-2 = second counter-screen for TRPC6 modulators: effect in parental HEK293 cells. 2,400 compounds, 14% hits. shares compounds with TRPC6 inh. membrane potential dye fluorescence; after compound, maximal acetylcholine stimulation. inhibition, % at 10 µM. AID 488926;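 active means membrane potential signal drops by more than 5 SD from the mean control signal, in both duplicate plates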
TRPC4/MOR mod = selectivity of TRPC6 modulators against mouse TRPC4 | shares compounds with TRPC6 inh | 2,400 compounds, 69% hits | HEK293 TRPC4/mu-opioid, membrane potential fluorescence | AID 488927 | percent change from control (negative = decrease, positive = increase), % at 10 µM;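 active means membrane potential signal moved up or down beyond 5 SD of buffer control wells, in both duplicate plates, actives on both sides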
TRPC4/MOR inh 2 = second selectivity test of TRPC6 modulators against mouse TRPC4. shares compounds with TRPC6 inh. HEK293 TRPC4/mu-opioid, membrane potential dye fluorescence; stimulated with maximal-effect DAMGO. inhibition, % at 10 µM. 2,400 compounds, 55% hits. AID 488928;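 active means drop in membrane potential signal beyond 5 SD of the control wells in both duplicate plates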;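 further: TRPC4 counter screen for TRPC6 hits run under conditions tuned for TRPC6 not TRPC4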
TRPC6 inh conf = confirmation of mouse TRPC6 inhibitors; inhibition, % at 10 µM; HEK293-TRPC6, membrane potential dye, ACh-evoked depolarization; 3,300 compounds, 43% hits; shares compounds with TRPC6 inh; AID 488960;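 active means fluorescence ratio falls more than 5 SD below the full-stimulation control mean, in both duplicate runs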;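 further: integrated fluorescence ratio of peak minus minimum over baseline after agonist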
TRPC6 act conf = confirmation of mouse TRPC6 activators. shares compounds with TRPC6 inh. HEK293-TRPC6 membrane potential dye fluorescence, FDSS. 2,800 compounds, 11% hits. activation, % at 10 µM;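 active means ratio signal rise beyond 5 SD above unstimulated control wells' mean, seen in both duplicate runs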
Numbers stand for hits; – = inactive; · = no result shown.

SMILES	TRPC4 agonist	TRPC6 inh	TRPC4 potent	TRPC6 act	TRPC4 block	HEK293 MPD ctr-2	HEK293 MPD ctr 2-2	TRPC4/MOR mod	TRPC4/MOR inh 2	TRPC6 inh conf	TRPC6 act conf	others
O=Cc1c(SCCO)nc2ccccn2c1=O	–	–	–	–	–	·	·	·	·	·	·
CC(C)(C)c1ccc(S(=O)(=O)N2CCC(N3CCCCC3)CC2)cc1	–	–	–	20	–	238%	–	41%	36%	–	122%
Cc1ccc(C(C)C)c(OCC(=O)Nc2ccc3c(c2)nc(CCN2CCCCC2)n3C)c1	–	-6	–	–	–	–	–	–	78%	57%	·
CN1CCN(C(=O)c2cc(Br)cn2C)CC1	–	–	–	–	–	·	·	·	·	·	·
Fc1ccc(N2CCN(C3=Nc4cccc5cccc3c45)CC2)cc1	–	-8.8	–	–	–	-80%	–	-38%	74%	68%	–
CCCCCCn1c2c(c(=N)c3c1CCC3)CCC2	–	-8.46	–	–	–	·	·	·	·	77.6%	–	TRPC4 spec 2=69.0%;TRPC4 spec=-25.4%;HEK293 MPD ctr 2-1=-12.0%;HEK293 MPD ctr-1=-452.0%
CCOC(=O)c1cnc2c(cnn2C)c1NCCCn1ccnc1	–	-7.5	–	–	–	-352%	115%	-52%	68%	73%	–
COc1ccc(N(S(=O)(=O)c2ccccc2)S(=O)(=O)c2ccccc2)c(N)c1	–	–	–	–	–	·	·	·	·	·	·
CCOc1ccccc1Nc1nc2ccccc2n1C(C)C	–	–	–	–	–	·	·	·	·	·	·
O=C(Nc1cc(S(=O)(=O)N2CCOCC2)ccc1N1CCCC1)c1ccc2c(c1)S(=O)(=O)c1ccccc1C2=O	–	–	–	–	–	·	·	·	·	·	·
COc1cc(-c2nc(CN3CCN(C(=O)c4ccco4)CC3)c(C)o2)ccc1F	–	-6.3	–	12	–	–	–	12%	–	62%	139%
O=C(c1sc2ccccc2c1Cl)N(Cc1ccccc1Cl)C1CCS(=O)(=O)C1 (centres undefined)	–	–	–	–	–	·	·	·	·	·	·
O=C(CCN1C(=O)c2ccccc2C1=O)Nc1ccccc1C(F)(F)F	–	-7.3	–	–	–	·	·	·	·	–	–	TRPC4 spec 2=–;TRPC4 spec=–;HEK293 MPD ctr 2-1=–;HEK293 MPD ctr-1=–
Cc1nn(-c2nnc(NC3CCCCC3)nn2)c(C)c1Br	–	–	–	–	–	·	·	·	·	·	·
Cc1ccc(N=CC2=C(O)CC(C)(C)CC2=O)nc1	–	–	–	–	–	·	·	·	·	·	·
CCN(c1ccccc1)S(=O)(=O)c1cccc(C(=O)N2CCN(S(=O)(=O)c3ccccc3)CC2)c1	–	-10.6	–	–	–	·	·	·	·	–	·	TRPC4 spec 2=–;TRPC4 spec=–;HEK293 MPD ctr 2-1=–;HEK293 MPD ctr-1=–
Cc1cc(C)c(C)c(OCCCn2ccnc2)c1	–	–	–	–	–	·	·	·	·	·	·
O=C1CN(C(=O)/C=C/c2cccc(Cl)c2)c2ccccc2N1	–	-6.74	–	–	–	·	·	·	·	–	–	TRPC4 spec 2=–;TRPC4 spec=–;HEK293 MPD ctr 2-1=–;HEK293 MPD ctr-1=–
CCOC(=O)N1CCN(S(=O)(=O)c2ccc(C(=O)N(CCCN(C)C)c3nc4cc(OC)ccc4s3)cc2)CC1	–	-5.58	–	–	–	–	–	-25.0%	81.0%	73.0%	–
CC(Sc1ncnc2sc(-c3ccccc3)cc12)C(=O)NCC1CCCO1 (centres undefined)	–	–	–	–	–	·	·	·	·	·	·
Cc1c(Br)ccc(NC(=O)c2ccccc2[N+](=O)[O-])c1C	–	–	–	–	–	·	·	·	·	·	·
N=c1c2c(n(Cc3cccc(Cl)c3)c3c1CCC3)CCCC2	–	–	–	–	–	·	·	·	·	·	·
O=C(NCCCN1CCOCC1)c1ccc2c(c1)N(Cc1ccccc1F)C(=O)c1ccccc1S2=O (centres undefined)	–	–	–	–	–	·	·	·	·	·	·
COc1ccccc1-n1cc(CN2CCN(C3CCCC3)C(CCO)C2)cn1 (centres undefined)	–	-5.2	–	–	–	–	–	10%	–	36%	·
Cc1cccc(N2CCN(C(=O)c3ccc4c(c3)c(C)c(C)n4C)CC2C)c1 (centres undefined)	–	-5.08	–	–	–	–	–	–	–	–	–
SMILES	TRPC4 agonist	TRPC6 inh	TRPC4 potent	TRPC6 act	TRPC4 block	HEK293 MPD ctr-2	HEK293 MPD ctr 2-2	TRPC4/MOR mod	TRPC4/MOR inh 2	TRPC6 inh conf	TRPC6 act conf	others
Cc1ccc2c(C(=O)CN3CCC(C(N)=O)CC3)c(C)[nH]c2c1	–	–	–	–	–	·	·	·	·	·	·
N#C/C(=N\Nc1cccc([N+](=O)[O-])c1)C(=O)c1ccc(Br)cc1	–	-7.34	–	–	-6	·	·	·	·	78.6%	–	TRPC4 spec 2=53.0%;TRPC4 spec=–;HEK293 MPD ctr 2-1=–;HEK293 MPD ctr-1=-156.5%
Cc1ccc(S(=O)(=O)/C(C#N)=C/c2c(N3CCN(C)CC3)nc3c(C)cccn3c2=O)cc1	–	-6.8	–	–	–	–	–	-17%	83%	–	–
COc1ccc(/C=C2\C(=N)N3N=C(CC(=O)N4CCCCC4)SC3=NC2=O)cc1	–	–	–	12	–	136%	–	22%	–	–	76%
O=C(OCCN1CCCCC1)C1(c2ccccc2)CCCC1	–	-7.36	–	–	–	·	·	·	·	83.0%	·	TRPC4 spec 2=–;TRPC4 spec=19.3%;HEK293 MPD ctr 2-1=21.0%;HEK293 MPD ctr-1=16.1%
CCOC(=O)COc1ccc(S(=O)(=O)N2CCN(c3ccccc3)CC2)cc1	–	–	–	–	–	·	·	·	·	·	·
CC[N+](C)(CC)CCC/C(=N/O)C(O)(c1ccccc1)c1ccccc1	–	-8.5	–	–	–	·	·	·	·	71%	–	TRPC4 spec 2=–;TRPC4 spec=–;HEK293 MPD ctr 2-1=3.5%;HEK293 MPD ctr-1=–
Cc1[nH]c2c(C)cccc2c1CCNS(=O)(=O)c1cccc([N+](=O)[O-])c1	–	-8.7	–	–	–	-100%	–	-26%	32%	–	–
CCC1CCCCN1C(=O)c1sc2nc(C)nc(N(CC)CC)c2c1C (centres undefined)	–	–	–	–	–	·	·	·	·	·	·
